The test system of this series is MS2 coat protein. Description: apparent Kd, MS2 coat protein; higher = weaker binding; RNA-MaP array; theophylline 2 mM where present. The essentials:
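Designs were transcribed by stalled E. coli RNA polymerase on Illumina sequencing-chip clusters. They were titrated with SNAP-549-labelled MS2 coat protein from 0.7 or 1.5 nM, doubling to 3 µM, without and then with constant ligand. Buffer: 100 mM Tris-HCl pH 7.5, 80 mM KCl, 4 mM MgCl2, BSA, DTT, yeast tRNA, Tween-20. Green signal was normalised to red-channel RNA signal and control-cluster median Fmax. Apparent Kd is the median of filtered per-cluster binding-curve fits.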

[1] abbreviates: designed as: OFF switch for theophylline, no ligand.
Setting [2] is: ligand present: theophylline, designed as: OFF switch for theophylline.
Where [3] appears, read: designed as: ON switch for theophylline, no ligand.
Setting [4] is: ligand present: theophylline, designed as: ON switch for theophylline.

As usually defined, the apparent Kd is a dissociation constant that holds for the conditions of the assay. For the sequence “AUAACAUGAGGAUCACCCAUGUAAGCAGAUACCAGCUAGGAAACUAGCCCUUGGCAGCUGCAUUCCUCAUGUAGGUAUCUGCUAA”, the “apparent Kd” value under setting [1] stood at 15.8 nM and the “apparent Kd” value under setting [2] was found to be 62.5 nM.

Turning to “UGUAACAUGAGGAUCACCCAUGUGCACGAUACCAGCUUAUUGGUAGGCCCUUGGCAGCGUAUUCGGAAGAUGUAUAAUAUAUAUC”, the “apparent Kd” value is, setting by setting: under setting [3], 13.4 nM; under setting [4], 13.3 nM.

Consider “ACACAUGAGGAUCACCCAUGUCCAAUAGAUACCAGUGAUACAGUGCACCCUUGGCAGCUGUUACUGAGUAAUGGUUCCCUCGGAA”, for which the “apparent Kd” value is 36.6 nM under setting [3] and 46 nM under setting [4].

Regarding “GACCUUGCGGGCGCCCGCAAGGUCGCGGAUACCAGCGAGGUCCAUCGCCCUUGGCAGCCGAACAUGAGGAUCACCCAUGUCGGUU”, the “apparent Kd” value runs as follows: under setting [3], 10.9 nM; under setting [4], 11.8 nM.

Regarding “UUAGAUAUGACAGAUACCAGCGUGUUGUAGAACAUGAGGAUCACCCAUGUAGUGAUCGUGCGCCCUUGGCAGCUGGUAUGUUUGG”, the “apparent Kd” value by setting is: under setting [3], 280 nM; under setting [4], 881 nM.

Regarding “UCCUCCUCCGCAAGGAGGAGGAGUUGCGAUACCAGCACGGAAACGUGCCCUUGGCAGCGCACAUGAGGAUCACCCAUGUCAUGUU”, the “apparent Kd” value reads like this: under setting [1], 18 nM; under setting [2], 24 nM.

Turning to “AAGGUGAUCCUCGAUACCAGCUCAACAUGAGGAUCACCCAUGUAAGCCUGGAAACAGGCGAGCCCUUGGCAGCGAGUUACAUCAA”, the “apparent Kd” value reads like this: under setting [3], 62.1 nM; under setting [4], 17.8 nM.

With “UCUUUCUAUUGUGAUACCAGACGUACAUGAGGAUCACCCAUGUUUCAUUCUUGUUUUAAAGUCCCUUGGCAGCACUAUUUGUUCG”, the “apparent Kd” value under setting [1] came to 16.3 nM and the “apparent Kd” value under setting [2] was found to be 13.2 nM.

Take “AGAAUACAUGUUUUAAUACGGAAAACUGAUACCAGUGUAUCUAUUCACCCUUGGCAGCAGAGACAUGAGGAUCACCCAUGUAUUA”: the “apparent Kd” value amounted to 41.3 nM under setting [3] and 28.6 nM under setting [4].

In the case of “AGAUAACAUGGUUUAAUAAGAUAAACUGAUACCAGUGUAUAUAAUCACCCUUGGCAGCAGCAACAUGAGGAUCACCCAUGUAAUA”, the “apparent Kd” value reads like this: under setting [3], 17 nM; under setting [4], 21.6 nM.

On to “UAUUUUGUGAUGGAUACCAGCAGAGAAAACGUUUAUCCUAACAUGAGGAUCACCCAUGUAUGCCCUUGGCAGCUGUUGUGGGAUA”, for which the “apparent Kd” value under setting [1] is 30.8 nM and the “apparent Kd” value under setting [2] is 36.1 nM.

Regarding “AUUUACAUGGUCAUAUAUAUAUCGUCAGAUACCAGACUAGAUAUUGUCCCUUGGCAGCUGUUACAUGAGGAUCACCCAUGUUAUA”, the “apparent Kd” value reads like this: under setting [1], 230 nM; under setting [2], 131 nM.

For the sequence “GUCCUAGCGAUCGCUCGCUAGGACGCGGAUACCAGCGAGGUCCAUCGCCCUUGGCAGCCGAACAUGAGGAUCACCCAUGUCGGUA”, the “apparent Kd” value was determined as 9.59 nM under setting [3] and 14.9 nM under setting [4].

For the sequence “ACAUGAAGAACAGCGGUGGGCGCGCUCGAUACCAGUAUUUUAAACUACCCUUGGCAGCGACAUGAGGAUCACCCAUGUGAGAUGA”, the “apparent Kd” value reads like this: under setting [1], 18.2 nM; under setting [2], 35.7 nM.

Take “AAAGGCGGGCAGGAUACCAGCGCUAACAUGAGGAUCACCCAUGUACAAAUAAUAACAUGGUGCCCUUGGCAGCCUGGGCGUCUGC”: the “apparent Kd” value is, setting by setting: under setting [3], 56 nM; under setting [4], 285 nM.

As to “UGACAUUGCUGCGAUACCAGACAUGAGGAUCACCCAUGUACCAAGGUAACCGAAAGGCAUGUCCCUUGGCAGCGCAGCAAUGUCU”, the “apparent Kd” value under setting [1] was found to be 11.5 nM and the “apparent Kd” value under setting [2] amounted to 197 nM.

Consider “ACAUGAGGAUCACCCAUGUCACGGCACGAUACCAGCUGAUGCGGUGGCCCUUGGCAGCGUGACGUUUGGUCCCGCGGAUGACGGG”, for which the “apparent Kd” value under setting [3] amounted to 40.8 nM and the “apparent Kd” value under setting [4] was 16.8 nM.

Take “GAUAGUUGAAGGGAUACCAGCCUGGACAUGAGGAUCACCCAUGUAGCGUGUUUGAAACUGGGCCCUUGGCAGCCCAUAUUGUGUA”: the “apparent Kd” value by setting is: under setting [3], 15.9 nM; under setting [4], 14.6 nM.

Consider “ACACAUGAGGAUCACCCAUGUUGCAUAGAUACCAGAUAACGUGAGAUCCCUUGGCAGCUAACUGCAUGAACUUGACAUGCAUCAU”, for which the “apparent Kd” value under setting [3] was found to be 42.4 nM and the “apparent Kd” value under setting [4] is 136 nM.

Consider “AUCGUACCUCAUGAUACCAGCAUGUGAUCAUAACAUGAGGAUCACCCAUGUAAUCAGUGAUGCCCUUGGCAGCGUAGUCGAUACA”, for which the “apparent Kd” value is, setting by setting: under setting [3], 136 nM; under setting [4], 63 nM.

For the sequence “AGCGACAUGCAUGAUACCAGCUACAUGAGGAUCACCCAUGUACGUCAGUAAUGACUGUGUAGCCCUUGGCAGCAUAAAGCAUGUC”, the “apparent Kd” value came out at 28.8 nM under setting [1] and 56.7 nM under setting [2].

Take “AUAAAUAAAACCGAUACCAGCCUUAUACAUGAGGAUCACCCAUGUUAUGCUUCCUUUUUUGGCCCUUGGCAGCGGAAAUGGGUAA”: the “apparent Kd” value by setting is: under setting [3], 83.3 nM; under setting [4], 40.8 nM.

(Values after the EternaBench riboswitch data.)
